Source: ChEMBL document CHEMBL3526138, “Excretion and metabolism of milnacipran in humans after oral administration of milnacipran hydrochloride” (Drug Metab Dispos, 2012)

Columns and labels:
Homo sapiens [1] = test: Total drug excretion in human at 100 mg, po up to 144 hrs by liquid scintillation counting analysis; assay type: ADME, organism-based; conditions: in vivo
Homo sapiens [2] = test: Cmax in human assessed as radioactivity at 100 mg, po by liquid scintillation counting analysis; assay type: ADME, organism-based; parameters: dose 100 mg, route oral; conditions: in vivo
Outline: (§1)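 Healthy males given single oral [14C] milnacipran hydrochloride (100 μCi; 1 μCi/mg) after breakfast. Blood drawn into chilled K3EDTA tubes pre-dose to 120 h, plasma spun ≥2,500 g 10 min 4°C and frozen -80°C. Radioactivity counted by LSC for 5 min, converted to ng equivalent/mL via specific activity. Parameters by non-compartmental analysis; subjects without emesis.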

Homo sapiens [3] = test: AUC (0 to t) in human assessed as radioactivity at 100 mg, po by liquid scintillation counting analysis; assay type: ADME, organism-based, Plasma; conditions: in vivo; outline: as §1
Homo sapiens [4] = test: AUC (0 to infinity) in human assessed as radioactivity at 100 mg, po by liquid scintillation counting analysis; assay type: ADME, organism-based, Plasma; parameters: dose 100 mg, route oral, time infinity; conditions: in vivo; outline: as §1
Homo sapiens [5] = test: Tmax in human assessed as radioactivity at 100 mg, po by liquid scintillation counting analysis; assay type: ADME, organism-based; conditions: in vivo; outline: as §1
Homo sapiens [6] = test: Half life in human assessed as radioactivity at 100 mg, po by liquid scintillation counting analysis; assay type: ADME, organism-based; conditions: in vivo; outline: as §1
[7] = Drug excretion in human urine at 100 mg, po up to 4 hrs by liquid scintillation counting analysis; assay type: ADME, organism-based; conditions: in vivo
Outline: (§2)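 Urine pooled at 0-4, 4-8, 8-12, 12-24 h, then daily intervals to 120 h after single oral 100 mg [14C] milnacipran hydrochloride; frozen -80°C and counted by LSC. Excreted amount = concentration × volume, given as % of dosed radioactivity, summed cumulatively per subject.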

Plasma = test: Drug recovery in human plasma at 100 mg, po by HPLC analysis; assay type: ADME, organism-based; conditions: in vivo
Outline: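 Pooled plasma extracted for metabolite profiling; recovery of radioactivity through sample processing and through Phenyl-Hexyl HPLC column (0.5-min fractions counted by LSC) expressed as % of plasma or sample radioactivity.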

[8] = Drug excretion in human urine at 100 mg, po up to 8 hrs by liquid scintillation counting analysis; assay type: ADME, organism-based; conditions: in vivo; outline: as §2
[9] = Drug excretion in human urine at 100 mg, po up to 12 hrs by liquid scintillation counting analysis; assay type: ADME, organism-based; conditions: in vivo; outline: as §2
[10] = Drug excretion in human urine at 100 mg, po up to 24 hrs by liquid scintillation counting analysis; assay type: ADME, organism-based; conditions: in vivo; outline: as §2
[11] = Drug excretion in human urine at 100 mg, po up to 48 hrs by liquid scintillation counting analysis; assay type: ADME, organism-based; conditions: in vivo; outline: as §2
[12] = Drug excretion in human urine at 100 mg, po up to 72 hrs by liquid scintillation counting analysis; assay type: ADME, organism-based; conditions: in vivo; outline: as §2
[13] = Drug excretion in human urine at 100 mg, po up to 96 hrs by liquid scintillation counting analysis; assay type: ADME, organism-based; conditions: in vivo; outline: as §2
[14] = Drug excretion in human urine at 100 mg, po up to 120 hrs by liquid scintillation counting analysis; assay type: ADME, organism-based; conditions: in vivo; outline: as §2
[15] = Drug excretion in human urine at 100 mg, po up to 144 hrs by liquid scintillation counting analysis; assay type: ADME, organism-based; conditions: in vivo
[16] = Drug excretion in human feces at 100 mg, po up to 24 hrs by liquid scintillation counting analysis; assay type: ADME, organism-based; conditions: in vivo
Outline: (§3)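 Feces pooled into 24-h collections to 120 h after oral 100 mg [14C] dose, frozen -80°C, homogenised in water. Triplicate weighed aliquots combusted in sample oxidizer, counted by LSC 5 min. Excreted amount = concentration × sample weight, expressed as % of dosed radioactivity and summed cumulatively per subject.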

[17] = Drug excretion in human feces at 100 mg, po up to 48 hrs by liquid scintillation counting analysis; assay type: ADME, organism-based; conditions: in vivo; outline: as §3
[18] = Drug excretion in human feces at 100 mg, po up to 72 hrs by liquid scintillation counting analysis; assay type: ADME, organism-based; conditions: in vivo; outline: as §3
[19] = Drug excretion in human feces at 100 mg, po up to 96 hrs by liquid scintillation counting analysis; assay type: ADME, organism-based; conditions: in vivo; outline: as §3
[20] = Drug excretion in human feces at 100 mg, po up to 120 hrs by liquid scintillation counting analysis; assay type: ADME, organism-based; conditions: in vivo; outline: as §3
[21] = Drug excretion in human feces at 100 mg, po up to 144 hrs by liquid scintillation counting analysis; assay type: ADME, organism-based; conditions: in vivo
[22] = Drug excretion in mouse urine at 100 mg/kg, po; assay type: ADME, organism-based; parameters: dose 100 mg/kg, route oral; conditions: read-out: Drug excretion
[23] = Drug excretion in monkey urine at 60 mg/kg, po; assay type: ADME, organism-based, Macaca mulatta; parameters: dose 60 mg/kg, route oral; conditions: rhesus monkey, read-out: Drug excretion
[24] = Drug excretion in rat urine at 100 mg/kg, po; assay type: ADME, organism-based; parameters: dose 100 mg/kg, route oral; conditions: read-out: Drug excretion
Homo sapiens [25] = test: Total drug excretion in human at 100 mg, po up to 4 hrs by liquid scintillation counting analysis; assay type: ADME, organism-based; conditions: in vivo
Outline: (§4)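 Mass balance after single oral 100 mg [14C] dose to healthy males: cumulative urinary plus fecal radioactivity (LSC; feces combusted first) as % of dose per subject, urine and feces collected in timed intervals to 120 h.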

Homo sapiens [26] = test: Total drug excretion in human at 100 mg, po up to 8 hrs by liquid scintillation counting analysis; assay type: ADME, organism-based; conditions: in vivo; outline: as §4
Homo sapiens [27] = test: Total drug excretion in human at 100 mg, po up to 12 hrs by liquid scintillation counting analysis; assay type: ADME, organism-based; conditions: in vivo; outline: as §4
Homo sapiens [28] = test: Total drug excretion in human at 100 mg, po up to 24 hrs by liquid scintillation counting analysis; assay type: ADME, organism-based; conditions: in vivo; outline: as §4
Homo sapiens [29] = test: Total drug excretion in human at 100 mg, po up to 48 hrs by liquid scintillation counting analysis; assay type: ADME, organism-based; conditions: in vivo; outline: as §4
Homo sapiens [30] = test: Total drug excretion in human at 100 mg, po up to 72 hrs by liquid scintillation counting analysis; assay type: ADME, organism-based; conditions: in vivo; outline: as §4
Homo sapiens [31] = test: Total drug excretion in human at 100 mg, po up to 96 hrs by liquid scintillation counting analysis; assay type: ADME, organism-based; conditions: in vivo; outline: as §4
Homo sapiens [32] = test: Total drug excretion in human at 100 mg, po up to 120 hrs by liquid scintillation counting analysis; assay type: ADME, organism-based; conditions: in vivo; outline: as §4

CCN(CC)[14C](=O)C1(c2ccccc2)CC1CN.Cl (stereo not drawn)
Drug excretion (Homo sapiens [1]): 96.9%
Cmax (Homo sapiens [2]): 679 ng.Eq/ml
AUCt (Homo sapiens [3]): 6446.3 ng.Eq.hr/ml
AUC (Homo sapiens [4]): 7325.3 ng.Eq.hr/ml
Tmax (Homo sapiens [5]): 4.3 h
t1/2 (Homo sapiens [6]): 7.7 h
Drug excretion [7]: 24.8%
Drug recovery (Plasma): 99.1%
Drug excretion [8]: 48.5%
Drug excretion [9]: 60.8%
Drug excretion [10]: 79.4%
Drug excretion [11]: 89.3%
Drug excretion [12]: 92.1%
Drug excretion [13]: 92.8%
Drug excretion [14]: 93.1%
Drug excretion [15]: 93.3%
Drug excretion [16]: 0.407%
Drug excretion [17]: 2.83%
Drug excretion [18]: 3.27%
Drug excretion [19]: 3.62%
Drug excretion [20]: 3.65%
Drug excretion [21]: 3.65%
dose excreted [22]: 63%
dose excreted [23]: 40%
dose excreted [24]: 63%
Drug excretion (Homo sapiens [25]): 24.8%
Drug excretion (Homo sapiens [26]): 48.5%
Drug excretion (Homo sapiens [27]): 60.8%
Drug excretion (Homo sapiens [28]): 79.6%
Drug excretion (Homo sapiens [29]): 92.2%
Drug excretion (Homo sapiens [30]): 95.4%
Drug excretion (Homo sapiens [31]): 96.5%
Drug excretion (Homo sapiens [32]): 96.8%
